MC4R antag cAMP – MC4R antagonists of cAMP signaling, primary screen, cell-based, TR-FRET, antagonist arm of biased-ligand search. inhibition, % at 6.5 µM. AID 540295, 2011. 0.48% of 360,000 active. MC4R-expressing cells, MTII-stimulated cAMP, LANCE TR-FRET;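 active means inhibition above its plate's cutoff, the mean of tested wells on that plate plus 3 SD, cut at about 29% in these data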;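 further: 0% = Melanotan II alone and 100% = Melanotan II plus saturating MCL0020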
Target sequence (P32245 whole entry, looked up): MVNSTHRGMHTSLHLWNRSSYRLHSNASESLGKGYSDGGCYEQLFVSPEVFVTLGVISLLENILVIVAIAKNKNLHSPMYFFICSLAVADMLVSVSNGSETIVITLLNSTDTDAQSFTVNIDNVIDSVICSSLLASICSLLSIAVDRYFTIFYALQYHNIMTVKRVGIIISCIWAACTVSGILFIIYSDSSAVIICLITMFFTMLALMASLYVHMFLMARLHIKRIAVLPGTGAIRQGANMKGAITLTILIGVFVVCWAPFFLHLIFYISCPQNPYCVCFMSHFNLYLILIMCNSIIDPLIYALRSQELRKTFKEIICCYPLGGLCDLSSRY
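System: U2OS-MC4R stable cell line; Technique: Eu-cAMP/anti-cAMP TR-FRET, emission 671 nm; Repeats: single well per compound; Also added: Melanotan II; Dosing: one concentration, 6.5 µM nominal; Schedule: 30-min compound, 1-h challenge, 1-h detection, room temperature.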
ATG4B inh – ATG4B protease inhibitors, primary screen, biochemical, fluorescence, uHTS; 0.51% of 340,000 active; ATG4B cleavage of LC3-PLA2, NBD-HPC fluorescence, 1 h; Cysteine protease ATG4B (Homo sapiens), Q9Y4P1; AID 504462, 2011; inhibition, % at 8.33 µM; in the data active means inhibition above about 40%
MPTP inh – mitochondrial permeability transition pore inhibitors, primary screen, biochemical, isolated mouse mitochondria, absorbance | Ca2+ swelling absorbance, 30 min | inhibition, % at 10 µM | 1.4% of 360,000 active;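 active means inhibition of 50% or more, scaled per plate between neutral and stimulator controls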;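 further: 0% = DMSO wells given calcium and 100% = 1 mM EGTA wells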
SMARCA2 act – SMARCA2 (BRM) function activators, primary screen, cell-based, luminescence, high throughput. MG213 cells, MMTV-luciferase reporter, dexamethasone, overnight. activation, % at 9.1 µM. 1% of 370,000 active; in the data active means activation above about 7.8%;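 further: 0% = vehicle wells and 100% = reference activator wells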
MC4R barr agon – MC4R agonists recruiting beta-arrestin, primary screen, cell-based, luminescence, agonist arm of biased-ligand search; Melanocortin receptor 4 (Homo sapiens), P32245; U2OS MC4R beta-arrestin complementation; percent of melanotan II response, DMSO zero; activation, % at 8.9 µM; 0.98% of 360,000 active;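 active means activation above a per-plate cutoff, the mean activation of sample wells on that plate plus 3 SD, cut at about 8% in these data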
cAMP nonselect – nonselective cAMP signaling inhibitors, parental cells, counter-screen for MC4R biased antagonist project, cell-based, TR-FRET, U2OS, forskolin, triplicate; AID 602193, 2012; 26% of 1,600 active; inhibition, % at 6.5 µM; shares compounds with MC4R antag cAMP; LANCE TR-FRET;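 active means mean inhibition over triplicates above the low-control well mean plus 3 SD, set per campaign, cut at about 13% in these data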;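 further: signal is single emission at 671 nm which falls as cellular cAMP rises; 0% = forskolin-stimulated wells and 100% = buffer without forskolin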
MC4R antag conf – MC4R cAMP antagonists, retest, confirmation, cell-based, TR-FRET | AID 602195, 2012 | MC4R-expressing cells, MTII-stimulated cAMP | 27% of 1,600 active | inhibition, % at 6.5 µM | shares compounds with MC4R antag cAMP; in the data active means inhibition above about 29%;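 further: 0% = agonist stimulated wells alone and 100% = agonist stimulated wells plus saturating reference antagonist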
Active calls of the source: *; . = no result shown. Most compounds without a hit are left out; they make up all but 4.1% or so of the library.

SMILES | MC4R antag cAMP | ATG4B inh | MPTP inh | SMARCA2 act | MC4R barr agon | cAMP nonselect | MC4R antag conf
FC(F)(F)c1ccc(Cn2ccc3ccc(-c4ccc5ccn(Cc6ccc(C(F)(F)F)cc6)c5c4)cc32)cc1 | . | . | . | -2 | . | . | .
Cc1cc(C(=O)c2ccc(Cl)cc2)c(NC(=O)CCl)s1 | 41* | -5 | 0 | -2 | 0 | 24* | 65*
Nc1ccn([C@@H]2O[C@H](C(=O)N[C@H](Cc3ccccc3)C(=O)NCC(F)(F)F)[C@@H](O)[C@H]2O)c(=O)n1 | . | . | . | 0 | . | . | .
O=C(/C=C/[C@H]1O[C@@H](n2ccc(=O)[nH]c2=O)[C@H](O)[C@@H]1O)NCCCc1ccccc1 | . | . | -2 | -3 | . | . | .
CC1=NOC(=O)/C1=C/c1ccc(O)cc1 | 35* | 6 | 0 | 0 | 0 | -4 | -38
N#Cc1c([N+](=O)[O-])cc([N+](=O)[O-])cc1S(=O)(=O)Cc1ccccc1 | 88* | -6 | 14 | -8 | -6 | 34* | -5
COc1ccc(-n2c(=S)[nH]c3sc(-c4ccccc4)cc3c2=O)c(OC)c1 | 33* | -4 | -1 | 0 | -4 | 15* | 15
CC(=O)N[C@H]1C[C@@H]2O[C@H](CO)CC[C@@H]2O[C@@H]1CCc1ccc(-c2ccc(F)cc2)cc1 | . | . | . | -2 | . | . | .
O=S1(=O)CC2c3ccccc3CCN2CN1CCc1ccccc1 (stereo not given) | . | . | . | -3 | . | . | .
COc1ccc(/C=C(\C#N)C(=O)Nc2cccc3ncccc23)cc1OC | 31* | 5 | 3 | 2 | -1 | -3 | 3
COc1ccc(-c2cc(C(=O)N3CCCCCC3)c3ccccc3n2)cc1OC | -3 | . | 0 | 0 | -2 | . | .
O=C1CCC(=O)N1CC1CC2CCC1C2 (stereo not given) | 37* | 6 | -1 | 3 | 0 | 1 | -2
O=c1[nH]c(CSc2nc(-c3ccccc3)cs2)nc2ccccc12 | -20 | -2 | 7 | -2 | 5 | . | .
COc1ccc(-c2cc(C(=O)Nc3cc(C)on3)no2)cc1OC | 31* | 4 | 3 | -2 | -2 | 2 | -1
Cc1ccc(C(=O)OCn2ncc(Cl)c(Cl)c2=O)cc1 | -2 | 2 | 0 | -10 | 0 | . | .
OCCN1CCN(c2cc(C(F)(F)F)nc3c(F)cccc23)CC1 | 30* | 3 | 1 | -3 | -2 | -2 | 5
COC(=O)[C@]12C[C@H](CC(=O)NCc3ccc(OC)c(OC)c3)C(=O)N(Cc3cccc4ccccc34)C1=C[C@H](COCc1ccccc1)O[C@@H]2C | . | . | . | -5 | . | . | .
COC(=O)C1=C(C)N(Cc2cccc(C(F)(F)F)c2)C(=NCc2cc(OC)c(OC)c(OC)c2)NC1c1cccc(F)c1 (stereo not given) | . | . | . | -1 | . | . | .
O=C(O)c1cnn(-c2nc(-c3ccc(Cl)cc3)cs2)c1C(F)(F)F | 31* | -1 | 1 | 1 | -1 | 4 | 18
COC(=O)c1ccc2c(=O)n(CCCCCC(=O)NC3CCCCC3)c(=O)[nH]c2c1 | . | . | . | -1 | . | . | .
C#CC(=O)N(c1cc(OC)ccc1OC)C(C(=O)NC1CCCC1)c1cccs1 (stereo not given) | 33* | -1 | -2 | . | 16* | -34 | 22
Cc1ccc([C@H]2C(C#N)=C(N)Oc3cc(C)oc(=O)c32)o1 | 30* | -6 | 0 | -1 | 0 | -2 | -8
CCOC(=O)c1c(NC(=O)C2CC2)sc2c1CC(C)(C)OC2 | 9 | -2 | 4 | 1 | -2 | . | .
CCOC(=O)C1=C(COC(=O)CNS(=O)(=O)c2ccc(C)c(C)c2)NC(=O)NC1C (stereo not given) | 30* | . | 1 | -4 | -1 | 10 | 16
COc1ccc(OC)c(NC(=O)CCN2C(=O)c3cccc([N+](=O)[O-])c3C2=O)c1 | 41* | -3 | -1 | -3 | -1 | 13 | 27
SMILES | MC4R antag cAMP | ATG4B inh | MPTP inh | SMARCA2 act | MC4R barr agon | cAMP nonselect | MC4R antag conf
COc1ccc(C=O)cc1COc1ccccc1F | -21 | 8 | -2 | 1 | 0 | . | .
Cc1ccc(-c2cc(C(=O)N/N=C/c3ccccc3)n[nH]2)o1 | 0 | -2 | 0 | -1 | 0 | . | .
COc1ccc(NC(=O)CSc2nnc(-c3n[nH]c4c3CCC4)n2N)cc1OC | . | . | . | -1 | . | . | .
O=C(Nc1cccc(S(=O)(=O)NC2=NCCC2)c1)c1cn(-c2ccccc2)nc1-c1ccc(F)cc1 | 29* | -10 | 0 | 2 | -3 | 4 | 11
O=C(C[C@H]1C(=O)N(c2ccc(Br)cc2)C[C@@H]1Cc1ccccc1)Nc1ccccc1 | 8 | . | -2 | -4 | 2 | . | .
O=C1/C(=C/c2cccc([N+](=O)[O-])c2)CCc2ccccc21 | -6 | 15 | -2 | 5 | 2 | . | .
CC1=Nc2ccc(C)cc2/C1=C/c1c(N)n2c(S(=O)(=O)C(C)C)nsc2nc1=O | 33* | 12 | 8 | 1 | 0 | 3 | 6
N#Cc1ccc(Cn2ccc3ccc(-c4ccc5ccn(C(=O)c6ccccc6)c5c4)cc32)cc1 | . | . | . | -3 | . | . | .
COc1ccc(CNC(=O)CCN2C(=O)c3ccncc3C2=O)cc1OC | 34* | -5 | 0 | 1 | 1 | -1 | -14
O=C(O)c1ccc2c(c1)SC1=NS(=O)(=O)CCN12 | 29* | -10 | 1 | -1 | 1 | 20* | 2
COc1ccc(-c2ccc(CCC(=O)O)n2CC(=O)Nc2ccccc2C)cc1 | 31* | 11 | 0 | -3 | -1 | 3 | 1
COC(=O)[C@]12C[C@H](CC(=O)N3CCC(c4ccccc4)CC3)C(=O)N(Cc3ccc(Cl)cc3Cl)C1=C[C@H](C(C)(C)C)O[C@@H]2C | . | . | . | -1 | . | . | .
CCCCNC(=O)C[C@H]1C[C@@]2(C(=O)OC)C(=C[C@H](C(C)(C)C)O[C@@H]2C)N(Cc2ccc3c(c2)OCO3)C1=O | . | . | . | -3 | . | . | .
N#C/C(C(=O)NCCc1ccccc1)=C1/N=C(NC(=O)c2cccs2)c2ccccc21 | 1 | -5 | 7 | -4 | -1 | . | .
CCN(CC)C(=O)CSc1ccc(C(F)(F)F)cc1[N+](=O)[O-] | -5 | -1 | 0 | -1 | 0 | . | .
COc1ccc(Cn2c(NC(=O)c3ccccc3)nc(Cc3ccccc3)c2Cc2ccccc2)cc1 | . | . | . | -6 | . | . | .
COc1ccc(CN2C(=O)c3ccccc3C2=O)cc1C(=O)O | 30* | -3 | -1 | -2 | 1 | 3 | -3
O=C(Nc1sc2c(c1C(=O)NCC1CCCO1)CCCC2)c1cccs1 (stereo not given) | 31* | -7 | 1 | 0 | 1 | 3 | 15
O=C(Nc1cccc(S(=O)(=O)NC2=NCCC2)c1)c1ccccc1 | -4 | 0 | -1 | 5 | 0 | . | .

Compound activity from PubChem.
